In ChEMBL document CHEMBL4190338, “1-Benzyl-3-aryl-2-thiohydantoin Derivatives as New Anti-Trypanosoma brucei Agents: SAR and in Vivo Efficacy” (ACS Med Chem Lett, 2017):
Values after ≈ are worked out from the molar mass of the structure shown.

Assays:
[1] = Cytotoxicity against human CRL8155 cells assessed as growth inhibition after 48 hrs by Alamar blue assay; assay type: cell-based
Summary of the method: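 Serial 3-fold dilutions in quadruplicate, 48 h, AlamarBlue read-out. Inhibition relative to untreated cells after subtracting a 50 µM quinacrine background. EC50 by nonlinear regression.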

[2] = tested on: Trypanosoma brucei brucei; assay: Antitrypanosomal activity against Trypanosoma brucei brucei BF427 measured after 48 hrs by Alamar blue assay; assay type: functional, organism-based; details: BF427, 48 h
Summary of the method: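 Bloodstream T. brucei BF427 cultured in HMI-9 medium. Exposed to serial 3-fold compound dilutions in triplicate, read with Alamar Blue at 48 h. Pentamidine isethionate control in every assay.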

[3] = Protein binding in Swiss Webster mouse plasma at 2 uM after 8 hrs by microdialysis based liquid chromatography/tandem mass spectrometric analysis; assay type: ADME, cell-free
Summary of the method: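 Compound at 2 µM in 50% pooled female Swiss Webster mouse plasma (lithium heparin) with 10X PBS, dialysed against blank 10X PBS in triplicate chambers of a microdialysis device. Incubation at 37 °C, 5% CO2 overnight or ≥8 h with shaking. Centrifuged 3000 rcf 15 min; supernatants concentrated, LC-MS/MS. Propranolol control.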

[4] = Ratio of drug level in mouse brain to plasma at 5 mg/kg, ip administered as single dose measured 1 hr post dose by liquid chromatography/tandem mass spectrometric analysis; assay type: ADME, organism-based
Summary of the method: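 Single IP injection of 5 mg/kg in 5% DMSO/7% Tween80/3% EtOH in 0.9% saline. At 1 h, plasma and brains collected; brains homogenized in water. Vehicle-injected mice (n=3) supplied matrix for standard curves. LC-MS/MS quantitation, with brain levels corrected for 3% v/w residual blood.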

[5] = tested on: Mus musculus; assay: Cmax in mouse at 50 mg/kg, po administered as single dose measured 24 hrs post dose by liquid chromatography/tandem mass spectrometric analysis; assay type: ADME, organism-based; set-up: dose 50 mg/kg, route oral; details: in vivo
Summary of the method: (§1)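 Single oral dose of 50 mg/kg to mice in Phosal 53 MCT (60%)/PEG400 (30%)/ethanol (10%). Tail blood collected at 0.5, 1, 2, 4, 6, 8 and 24 h post dose and spotted onto DMPK cards. Punched dried blood spot disks extracted with acetonitrile, quantified by LC-MS/MS.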

[6] = Half life in mouse liver microsomes at 1.5 uM by liquid chromatography/tandem mass spectrometric analysis; assay type: ADME, microsome
Summary of the method: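 Pooled mouse liver microsomes at 0.5 mg/ml with compound at 1.5 µM final, in duplicate. Quenched with acetonitrile at 0, 5, 10, 15, 30 and 60 min, analysed by LC-MS/MS. Testosterone and dextromethorphan run as controls.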

[7] = tested on: Trypanosoma brucei rhodesiense; assay: Antitrypanosomal activity against trypomastigote form of Trypanosoma brucei rhodesiense STIB900 infected in mouse assessed as cure rate at 50 mg/kg administered via oral gavage bid from day 2 to 5 post infection measured 3 times per week for first month and weekly up to 60 days by microscopic method relative to control; assay type: functional
[8] = Solubility in phosphate buffered saline at pH 7.4 at 50 uM incubated overnight by liquid chromatography/tandem mass spectrometric analysis; assay type: physicochemical; details: buffer, pH 7.4, 50 µM
Summary of the method: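 Compound at 50 µM in 1X PBS adjusted to pH 7.4, shaken overnight at 37 °C, then centrifuged 13500 rpm for 15 min at room temperature. Duplicate supernatant aliquots analysed by LC-MS/MS.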

[9] = tested on: Mus musculus; assay: AUC in mouse at 50 mg/kg, po administered as single dose measured 24 hrs post dose by liquid chromatography/tandem mass spectrometric analysis; assay type: ADME, organism-based; details: in vivo; summary of the method: as §1
[10] = target: Cytochrome P450 3A4 (Homo sapiens, UniProt P08684); assay: Inhibition of CYP3A4 (unknown origin); assay type: ADME
Chain of Cytochrome P450 3A4 (P08684 whole entry): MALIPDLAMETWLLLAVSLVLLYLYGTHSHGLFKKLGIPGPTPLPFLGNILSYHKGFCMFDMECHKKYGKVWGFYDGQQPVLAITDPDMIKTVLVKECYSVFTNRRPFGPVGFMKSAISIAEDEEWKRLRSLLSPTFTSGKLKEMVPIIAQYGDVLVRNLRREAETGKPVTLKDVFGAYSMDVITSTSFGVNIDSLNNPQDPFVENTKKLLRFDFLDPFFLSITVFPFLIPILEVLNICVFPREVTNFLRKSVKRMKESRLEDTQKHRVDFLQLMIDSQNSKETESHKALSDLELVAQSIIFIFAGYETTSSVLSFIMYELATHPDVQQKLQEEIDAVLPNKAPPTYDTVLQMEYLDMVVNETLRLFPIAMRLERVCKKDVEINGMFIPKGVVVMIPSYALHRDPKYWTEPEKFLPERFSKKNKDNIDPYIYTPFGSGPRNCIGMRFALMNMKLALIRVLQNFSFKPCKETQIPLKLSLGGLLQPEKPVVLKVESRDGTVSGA

Structure (SMILES)	CC50 [1]	EC50 [2]	further results
COc1ccc(N2C(=O)CN(Cc3ccc(F)cc3F)C2=S)cc1OC	> 50 µM	0.033 µM	
O=C1CN(Cc2ccccc2)C(=S)N1c1ccc(Cl)c(C(F)(F)F)c1		> 10 µM	
COc1cccc(N2C(=O)CN(Cc3ccccc3)C2=S)c1		> 10 µM	
COc1ccc(Cl)cc1N1C(=O)CN(Cc2ccccc2)C1=S		> 10 µM	
COc1ccc(N2C(=O)CN(Cc3ccccc3)C2=S)cc1Cl		0.346 µM	
O=C1CN(Cc2ccc(F)cc2Cl)C(=S)N1c1ccc(N2CCCC2)c(Cl)c1	> 50 µM	0.009 µM	
COc1ccc(N2C(=O)CN(Cc3ccc(F)cc3)C2=S)cc1Cl		0.052 µM	
CN(C)c1ccc(N2C(=O)CN(Cc3ccc(F)cc3Cl)C2=S)cc1F	> 50 µM	0.015 µM	
COc1ccc(N2C(=O)CN(Cc3ccc(C(F)(F)F)cc3)C2=S)cc1Cl		> 20 µM	
O=C1CN(Cc2ccccc2)C(=S)N1c1ccccc1		> 10 µM	
COc1cc(N2C(=O)CN(Cc3ccccc3)C2=S)ccc1N(C)C		0.013 µM	
CN(C)c1ccc(N2C(=O)CN(Cc3ccc(F)cc3Cl)C2=S)cc1Cl	> 50 µM	0.002 µM	
COc1ccc(N2C(=O)CN(Cc3ccc(F)c(F)c3)C2=S)cc1OC	> 50 µM	0.115 µM	
O=C1CN(Cc2ccccc2)C(=S)N1c1cc(C(F)(F)F)cc(C(F)(F)F)c1		> 10 µM	
COc1ccc(N2C(=O)CN(Cc3ccc(F)c(F)c3)C2=S)cc1Cl		0.313 µM	
COc1ccc(N2C(=O)CN(Cc3ccc(F)cc3[N+](=O)[O-])C2=S)cc1Cl		0.35 µM	
N=C(N)c1ccc(OCCCCCOc2ccc(C(=N)N)cc2)cc1		0.00115 µM	
COc1cc(N2C(=O)CN(Cc3ccc(F)c(F)c3)C2=S)ccc1N(C)C	> 50 µM	0.028 µM	
CC(C)c1ccc(N2C(=O)CN(Cc3ccccc3)C2=S)cc1		> 10 µM	
COc1ccc(N2C(=O)CN(Cc3ccccc3)C2=S)cc1N(C)C		0.431 µM	
COc1ccc(N2C(=O)CN(Cc3ccc(F)c(C#N)c3)C2=S)cc1Cl		> 20 µM	
COc1cc(N2C(=O)CN(Cc3ccccc3)C2=S)cc(OC)c1OC		> 10 µM	
CC(C)NCC(O)COc1cccc2ccccc12 (centres undefined) [PROPRANOLOL]			PPB [3]: 91.7%

Structure (SMILES)	CC50 [1]	EC50 [2]	further results
CCN(CC)CCCC(C)Nc1c2ccc(Cl)cc2nc2ccc(OC)cc12 (centres undefined) [QUINACRINE]	2.34 µM		
O=C(O)c1ccc(N2C(=O)CN(Cc3ccccc3)C2=S)cc1		> 10 µM	
O=C1CN(Cc2ccccc2)C(=S)N1c1cccc(Cl)c1		> 20 µM	
COc1cc(N2C(=O)CN(Cc3ccc(F)cc3C(F)(F)F)C2=S)ccc1N(C)C	> 50 µM	0.028 µM	
COc1ccc(N2C(=O)CN(Cc3ccc(Cl)cc3)C2=S)cc1Cl		0.853 µM	
COc1ccc(N2C(=O)CN(Cc3ccc(F)cc3Cl)C2=S)cc1OC	36.8 µM	0.014 µM	
CN(C)c1ccc(N2C(=O)CN(Cc3ccc(F)cc3F)C2=S)cc1Cl	> 50 µM	0.004 µM	
O=C1CN(Cc2ccccc2)C(=S)N1c1cc(Cl)ccc1F		> 10 µM	
O=C1CN(Cc2ccccc2)C(=S)N1c1ccc(F)c(Cl)c1		> 10 µM	
COc1ccc(N2C(=O)CN(Cc3ccc(C)cc3)C2=S)cc1Cl		1.55 µM	
COc1ccc(N2C(=O)CN(Cc3ccc(F)cc3OC)C2=S)cc1Cl		0.191 µM	
O=C1CN(Cc2ccc(F)cc2)C(=S)N1c1ccc(N2CCCC2)c(Cl)c1	> 50 µM	0.027 µM	
COc1ccc(N2C(=O)CN(Cc3ccc(F)cc3F)C2=S)cc1Cl		0.063 µM	
COc1cc(F)ccc1CN1CC(=O)N(c2ccc(N(C)C)c(Cl)c2)C1=S	12.6 µM	0.011 µM	
O=C1CN(Cc2ccccc2)C(=S)N1c1ccc(Cl)cc1		> 10 µM	
CN(C)c1ccc(N2C(=O)CN(Cc3ccc(F)c(F)c3)C2=S)cc1Cl	> 50 µM	0.013 µM	
COc1ccc(N2C(=O)CN(Cc3cccc(F)c3)C2=S)cc1Cl		0.968 µM	
O=C1CN(Cc2ccccc2)C(=S)N1c1ccccc1Cl		> 20 µM	
COc1ccc(N2C(=O)CN(Cc3ccc(F)cc3)C2=S)cc1OC	> 50 µM	0.049 µM	
CN(C)c1ccc(N2C(=O)CN(Cc3ccccc3)C2=S)cc1Cl		0.016 µM	
COc1ccc(N2C(=O)CN(Cc3ccc(F)cc3C(F)(F)F)C2=S)cc1Cl		0.924 µM	
O=C1CN(Cc2ccc(F)cc2F)C(=S)N1c1ccc(N2CCCC2)c(Cl)c1	> 50 µM	0.01 µM	
CN(C)c1ccc(N2C(=O)CN(Cc3ccc(F)cc3C(F)(F)F)C2=S)cc1Cl	> 50 µM	0.022 µM	

Structure (SMILES)	CC50 [1]	EC50 [2]	further results
COc1ccc(N2C(=O)CN(Cc3ccc(F)cc3[N+](=O)[O-])C2=S)cc1OC	> 50 µM	0.555 µM	
COc1cc(N2C(=O)CN(Cc3ccc(F)cc3)C2=S)ccc1N(C)C	> 50 µM	0.007 µM	
CN(C)c1ccc(N2C(=O)CN(Cc3ccc(F)cc3F)C2=S)cc1F	> 50 µM	0.028 µM	
CN(C)c1ccc(N2C(=O)CN(Cc3ccccc3)C2=S)cc1		1.5 µM	
COc1ccc(N2C(=O)CN(Cc3ccccc3)C2=S)cc1OC		0.161 µM	
COc1ccc(N2C(=O)CN(Cc3ccc(C#N)cc3)C2=S)cc1Cl		17.8 µM	
CC(=O)c1ccc(N2C(=O)CN(Cc3ccccc3)C2=S)cc1		> 10 µM	
CN(C)c1ccc(N2C(=O)CN(Cc3ccccc3)C2=S)cc1F		0.125 µM	
COc1cc(N2C(=O)CN(Cc3ccc(F)cc3F)C2=S)ccc1N(C)C	> 50 µM	0.006 µM	
CN(C)c1ccc(N2C(=O)CN(Cc3ccc(F)cc3[N+](=O)[O-])C2=S)cc1Cl	> 50 µM	0.019 µM	
COC(=O)c1ccc(CN2CC(=O)N(c3ccc(OC)c(Cl)c3)C2=S)cc1		> 20 µM	
COc1cc(N2C(=O)CN(Cc3ccc(F)cc3[N+](=O)[O-])C2=S)ccc1N(C)C	> 50 µM	0.044 µM	
CN(C)c1ccc(N2C(=O)CN(Cc3ccc(F)cc3)C2=S)cc1Cl	39 µM	0.003 to 0.0032 µM	BPR [4]: 0.74; Cmax [5]: 2100 nM; t1/2 [6]: 15 min; PPB [3]: 88.8%; Activity [7]: 100%; solubility [8]: 2.1 µM (≈ 0.794 µg/mL); AUC [9]: 1376 µmol·min/L
COc1ccc(N2C(=O)CN(Cc3ccc(F)cc3C(F)(F)F)C2=S)cc1OC	> 50 µM	0.037 µM	
COc1ccc(CN2CC(=O)N(c3ccc(OC)c(Cl)c3)C2=S)cc1		> 20 µM	
COc1cc(F)ccc1CN1CC(=O)N(c2ccc(OC)c(OC)c2)C1=S	> 50 µM	0.107 µM	
COc1cc(F)ccc1CN1CC(=O)N(c2ccc(N(C)C)c(OC)c2)C1=S	39.6 µM	0.011 µM	
COc1ccc(N2C(=O)CN(Cc3ccccc3)C2=S)c(OC)c1		0.637 µM	
O=C1CN(Cc2ccccc2)C(=S)N1c1ccc(O)cc1		> 10 µM	
COc1cc(N2C(=O)CN(Cc3ccc(F)cc3Cl)C2=S)ccc1N(C)C	> 50 µM	0.0019 to 0.002 µM	BPR [4]: 1.68; Cmax [5]: 2500 nM; PPB [3]: 96.3%; IC50 [10]: 7.76 µM; Activity [7]: 100%; solubility [8]: 4.1 µM (≈ 1.67 µg/mL); AUC [9]: 750 µmol·min/L
O=C1CN(Cc2ccccc2)C(=S)N1c1ccc(F)cc1		> 10 µM	
COc1ccc(N2C(=O)CN(Cc3cccnc3)C2=S)cc1Cl		3 µM	
COc1ccc(N2C(=O)CN(Cc3ccccc3)C2=S)cc1		> 10 µM	
